Results from ChEMBL document CHEMBL1135602 (J Med Chem, 2002).

Tests used:
Plasmodium falciparum [1] = assay: In vitro antiplasmodial activity (IC50) against Plasmodium falciparum wtTM4/8.2; format: functional, organism-based
[2] = system: Bifunctional dihydrofolate reductase-thymidylate synthase (Plasmodium falciparum K1), P13922 [UNDEFINED MUTATION]; assay: Ratio of Inhibition of the C59R+S108N mutant of dihydrofolate reductase (DHFR) to inhibition of wild type dihydrofolate reductase.
[3] = system: Bifunctional dihydrofolate reductase-thymidylate synthase (Plasmodium falciparum K1), P13922 [UNDEFINED MUTATION]; assay: Ratio of Inhibition of the S108N mutant of dihydrofolate reductase (DHFR) to inhibition of wild type dihydrofolate reductase.
[4] = target: Bifunctional dihydrofolate reductase-thymidylate synthase (Plasmodium falciparum K1) (UniProt P13922); assay: Inhibition of mutant S108N dihydrofolate reductase (DHFR) relative to Pyr
Sequence of Bifunctional dihydrofolate reductase-thymidylate synthase (Plasmodium falciparum K1) (P13922 whole entry, looked up): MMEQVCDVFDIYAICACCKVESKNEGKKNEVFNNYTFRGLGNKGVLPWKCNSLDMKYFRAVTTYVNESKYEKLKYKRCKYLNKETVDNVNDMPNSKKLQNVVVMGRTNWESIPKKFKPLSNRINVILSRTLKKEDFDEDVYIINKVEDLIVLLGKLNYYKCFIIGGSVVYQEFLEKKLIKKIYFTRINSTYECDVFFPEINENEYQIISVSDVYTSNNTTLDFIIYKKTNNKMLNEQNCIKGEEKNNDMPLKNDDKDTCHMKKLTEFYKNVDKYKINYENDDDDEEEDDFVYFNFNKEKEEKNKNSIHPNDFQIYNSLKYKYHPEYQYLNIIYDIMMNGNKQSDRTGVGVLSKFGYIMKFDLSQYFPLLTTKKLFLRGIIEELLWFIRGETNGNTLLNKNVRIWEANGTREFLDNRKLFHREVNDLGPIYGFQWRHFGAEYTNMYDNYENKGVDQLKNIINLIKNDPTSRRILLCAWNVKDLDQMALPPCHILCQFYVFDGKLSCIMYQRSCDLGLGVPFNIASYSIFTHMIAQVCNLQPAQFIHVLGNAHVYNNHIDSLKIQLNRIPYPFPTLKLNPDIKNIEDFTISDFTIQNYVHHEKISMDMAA

[5] = target: Bifunctional dihydrofolate reductase-thymidylate synthase (Plasmodium falciparum K1, UniProt P13922); assay: Inhibition of the C59R+S108N mutant of dihydrofolate reductase (DHFR)
Sequence of Bifunctional dihydrofolate reductase-thymidylate synthase (Plasmodium falciparum K1, UniProt P13922) (P13922 whole entry): as the sequence (P13922 whole entry, looked up) above
In short: (§1)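 Assay at 25 °C: 50 mM TES pH 7.0, 75 mM β-mercaptoethanol, 1 mg/mL BSA, 100 µM H2folate and 100 µM NADPH. NADPH oxidation followed at 340 nm. Ki derived from IC50 as Ki(1+[S]/Km), assuming competitive inhibition.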

[6] = target: Bifunctional dihydrofolate reductase-thymidylate synthase (Plasmodium falciparum K1) (UniProt P13922); assay: Inhibition of Plasmodium falciparum wild-type dihydrofolate reductase (DHFR) relative to Pyrimethamine.
[7] = target: Bifunctional dihydrofolate reductase-thymidylate synthase (Plasmodium falciparum K1) (UniProt P13922); assay: Inhibition of mutant C59R+S108N dihydrofolate reductase (DHFR) relative to Pyr
[8] = target: Bifunctional dihydrofolate reductase-thymidylate synthase (Plasmodium falciparum K1, UniProt P13922, S108N); assay: Inhibition of the S108N mutant of dihydrofolate reductase (DHFR); in short: as §1
Sequence of Bifunctional dihydrofolate reductase-thymidylate synthase (Plasmodium falciparum K1, UniProt P13922, S108N) (P13922 whole entry, looked up, stated change not applied): as the sequence (P13922 whole entry, looked up) above

Plasmodium falciparum [9] = assay: IC50 ratio against Plasmodium falciparum K1CB1/TM4; format: functional
[10] = target: Bifunctional dihydrofolate reductase-thymidylate synthase (Plasmodium falciparum K1) (UniProt P13922); assay: Inhibition of the wild-type dihydrofolate reductase (DHFR) relative to Pyr.
In short: (§2)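 Assayed at 25 °C in 50 mM TES pH 7.0, 75 mM β-mercaptoethanol, 1 mg/mL BSA, with 100 µM H2folate and 100 µM NADPH. A340 was followed. Ki was derived from IC50 = Ki(1+[S]/Km), assuming competitive inhibition.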

[11] = target: Bifunctional dihydrofolate reductase-thymidylate synthase (Plasmodium falciparum K1) (UniProt P13922); assay: Inhibition of the S108N mutant of dihydrofolate reductase (DHFR) relative to Pyr.; in short: as §2
Plasmodium falciparum [12] = assay: In vitro relative antiplasmodial activity (IC50) compared to Pyr against Plasmodium falciparum TM4/8.2 wild-type; format: functional
[13] = target: Bifunctional dihydrofolate reductase-thymidylate synthase (Plasmodium falciparum K1) (UniProt P13922); assay: Inhibition of the C59R+S108N mutant of dihydrofolate reductase (DHFR) relative to Pyr.; in short: as §2
Plasmodium falciparum [14] = assay: Relative antiplasmodial activity (IC50) compared to Pyr against Plasmodium falciparum K1CB1 DHFR double-mutant (C59R/S108N); format: functional
Vero = assay: Cytotoxicity by the selective inhibition against African green monkey kidney […] (vero cells).; format: functional, cell-based; settings: Chlorocebus sabaeus
KB = assay: Cytotoxicity against human epidermoid carcinoma KB cell.; format: functional, cell-based
BC = assay: Cytotoxicity against human breast cancer cells.; format: functional, cell-based
[15] = Safety ratio is cytotoxicity to vero cells/IC50 K1.; format: toxicity, cell-based; settings: monkey, read-out: Safety ratio
In short: (§3)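 Ratio of the cytotoxicity IC50 (vero, KB or BC cells, Skehan protocol) to the antiplasmodial IC50 against K1CB1 (C59R+S108N DHFR). […] Label was added at 24 h and cultures ran a further 18-24 h. Final DMSO was 0.1%.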

[16] = Safety ratio is cytotoxicity to KB cells/IC50 TM4.; format: toxicity, cell-based; settings: human, KB cells (epidermoid carcinoma); read-out: Safety ratio
In short: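 Ratio of the cytotoxicity IC50 (KB or BC cells, Skehan protocol) to the antiplasmodial IC50 against TM4/8.2 (wild-type DHFR). […] Label was added after 24 h and cultures ran a further 18-24 h.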

[17] = Safety ratio is cytotoxicity to KB cells/IC50 K1.; format: toxicity, cell-based; settings: human, KB cells (epidermoid carcinoma); read-out: Safety ratio; in short: as §3
Plasmodium falciparum [18] = assay: Safety ratio as cytotoxicity in vero cells relative to IC50 TM4; format: functional

Sequence of Bifunctional dihydrofolate reductase-thymidylate synthase (Plasmodium falciparum K1), P13922 [UNDEFINED MUTATION] (P13922 whole entry, looked up, stated change not applied): as the sequence (P13922 whole entry, looked up) above

Compound | IC50 (Plasmodium falciparum [1]) [nM] | Ratio [2] | Ratio [3] | Relative activity [4] | Ki [5] [nM] | Relative activity [6] | Relative activity [7] | Ki [8] [nM] | Ratio (Plasmodium falciparum [9]) | further results
Cc1nc(N)nc(N)c1-c1ccc(Cl)cc1 | 500 | 71 | 51.8 | 3.6 | 142 | 3.3 | 2.6 | 104 | 120.2 | –
Nc1nc(N)c(-c2ccc(Cl)cc2)c(CCCc2ccccc2)n1 | 50 | 33.3 | 19.9 | 0.5 | 23.3 | 1.2 | 0.4 | 13.9 | 212 | –
CCc1nc(N)nc(N)c1-c1ccc(OC)cc1 | 300 | 95.6 | 43.3 | – | 86 | – | – | 39 | >84 | Relative activity [10]: 1.5; Relative activity [11]: 1.4; Relative activity (Plasmodium falciparum [12]): 3.8; Relative activity [13]: 1.6; Relative activity (Plasmodium falciparum [14]): >0.8
CCCCOc1cc(Cc2cnc(N)nc2N)ccc1OCc1cc(OC)c(OC)c(OC)c1 | 440 | – | – | – | – | – | – | – | – | IC50 (Vero): > 50000 nM; IC50 (KB): > 50000 nM
CCOc1cc(Cc2cnc(N)nc2N)ccc1OCc1ccccc1 | 500 | – | – | – | – | – | – | – | – | IC50 (BC): 100000 nM; IC50 (Vero): > 250000 nM; IC50 (KB): 47000 nM
COC(=O)CCCc1nc(N)nc(N)c1-c1ccccc1 | 400 | 9.2 | 0.06 | 0.06 | 5.5 | 1 | 0.1 | 1.8 | 78.3 | –
COC(=O)CCCc1nc(N)nc(N)c1-c1ccc(Cl)cc1 | 40 | 91.3 | 56.3 | 0.6 | 27.4 | 0.5 | 0.5 | 16.9 | 557.5 | –
Cc1nc(N)nc(N)c1-c1ccccc1 | 7400 | 3.4 | 2.3 | 0.9 | 36.7 | 18.2 | 0.7 | 25.6 | 4.2 | –
Cc1nc(N)nc(N)c1-c1cccc(Cl)c1 | 2400 | 1.6 | 1.7 | – | 3.1 | 3.2 | – | 3.2 | 2 | –
COc1cc(Cc2cnc(N)nc2N)cc(OC)c1OC [TRIMETHOPRIM] | – | – | – | – | – | – | – | – | – | IC50 (BC): > 250000 nM; IC50 (Vero): > 50000 nM; IC50 (KB): > 250000 nM
Nc1ncc(-c2cccc(Cl)c2)c(N)n1 | 6000 | 5 | 4.2 | – | 31.6 | 10.5 | – | 26.3 | 1.5 | –
COc1cc(Cc2cnc(N)nc2N)cc(OC)c1OCc1ccccc1 | 4200 | – | – | – | 71.9 | – | – | 61.9 | 7.1 | –
CCc1nc(N)nc(N)c1-c1ccc(Cl)cc1Cl | 11300 | 90.6 | 93.1 | 41 | 1140 | 21 | 21.2 | 1170 | 2 | –
CCc1nc(N)nc(N)c1-c1ccc(OCc2ccc(Cl)cc2Cl)c(OC)c1 | 3700 | – | – | – | – | – | – | – | – | –
COc1cc(COc2ccc(Cc3cnc(N)nc3N)cc2)cc(OC)c1OC | 700 | – | – | – | – | – | – | – | – | IC50 (BC): > 250000 nM; IC50 (Vero): > 250000 nM; IC50 (KB): > 250000 nM
CCc1nc(N)nc(N)c1-c1ccc(Cl)c(Cl)c1 [ETOPRINE] | 60 | 12.6 | 9 | 0.3 | 12.6 | 1.7 | 0.2 | 9 | 290 | –
Nc1ncc(-c2ccc(Cl)cc2)c(N)n1 | 2300 | 232 | 154 | 12.9 | 556 | 4 | 10.3 | 369 | 11.4 | –
Nc1ncc(-c2ccccc2)c(N)n1 | 20900 | 1.8 | 1.9 | 2.8 | 76.2 | 69.8 | 1.4 | 81 | 0.9 | –
Nc1nc(N)c(-c2cccc(Cl)c2)c(CCCc2ccccc2)n1 | 700 | 3.5 | 2.5 | – | 4.2 | 2 | – | 3 | 4.3 | –
CCc1nc(N)nc(N)c1-c1ccc(Cl)cc1 [PYRIMETHAMINE] | 80 | – | – | – | – | – | – | – | – | IC50 (BC): > 250000 nM; IC50 (KB): 109000 nM
COC(=O)CCCc1nc(N)nc(N)c1-c1cccc(Cl)c1 | 800 | 5.6 | 3.4 | – | 2.8 | 0.8 | – | 1.7 | 45.4 | –
CCc1nc(N)nc(N)c1-c1cccc(Cl)c1 | 400 | – | – | […] | […] | […] | […] | 1.6 | […] | IC50 (BC): 25000 nM; IC50 (Vero): 7000 nM; selectivity ratio [15]: […]; selectivity ratio [16]: […]; selectivity ratio [17]: […]; Safety ratio (Plasmodium falciparum [18]): […]; IC50 (KB): 46000 nM
CCOc1c(Br)cc(-c2c(N)nc(N)nc2CC)cc1Br | 3700 | 76.3 | 59.3 | 14.5 | 535 | 11.7 | 9.9 | 415 | 4.7 | –
CCc1nc(N)nc(N)c1-c1ccc2c(c1)OCO2 | 400 | 31.5 | 15.6 | 0.6 | 34.6 | 1.8 | 0.6 | 17.2 | 53.8 | –
